Measurements of several laboratories.
Compare with care: the assays were run in different laboratories.
Organism: Staphylococcus aureus
Effect on: microbial growth

Structure (SMILES)	assay	system	conditions	MIC
C[C@H]1COc2c(N3CCN(C)CC3)c(F)cc3c(=O)c(C(=O)O)cn1c23		ATCC29213 MSSA	drug-resistant strain	0.12 µg/mL
Cc1ccc2[nH]nc(-c3nnc(Nc4ccc(Br)cc4)s3)c2c1		ATCC29213		154 µg/mL
CN[C@H](CC(C)C)C(=O)N[C@H]1C(=O)N[C@@H](CC(N)=O)C(=O)N[C@H]2C(=O)N[C@H]3C(=O)N[C@H](C(=O)N[C@H](C(=O)O)c4cc(O)cc(O)c4-c4cc3ccc4O)[C@H](O)c3ccc(c(Cl)c3)Oc3cc2cc(c3O[C@@H]2O[C@H](CO)[C@@H](O)[C@H](O)[C@H]2O[C@H]2C[C@](C)(N)[C@H](O)[C@H](C)O2)Oc2ccc(cc2Cl)[C@H]1O	agar dilution	ATCC25923		0.5 µg/mL
N#CC(C#N)=C1SC(C(=O)c2ccc(Nc3cnccn3)cc2)=NN1c1ccc([N+](=O)[O-])cc1	broth dilution	ATCC25923		3.12 µg/mL
CC[C@H]1OC(=O)[C@H](C)[C@@H](O[C@H]2C[C@@](C)(OC)[C@@H](O)[C@H](C)O2)[C@H](C)[C@@H](O[C@@H]2O[C@H](C)C[C@H](N(C)C)[C@H]2O)[C@](C)(O)C[C@@H](C)/C(=N\OCOCCOC)[C@H](C)[C@@H](O)[C@]1(C)O	agar dilution	ATCC29213		4 µg/mL
O=C(O)c1cn(C2CC2)c2cc(N3CCNCC3)c(F)cc2c1=O	broth dilution	ATCC25923	16 h	6.25 µM
CCCCCCC#Cc1cncc(-c2nnc(SCc3cc([N+](=O)[O-])cc([N+](=O)[O-])c3)n2CCOC2OC(CN)C(O)C2O)c1 (stereo not drawn)	broth dilution	ATCC29213		> 64 µg/mL
Cc1ccc2[nH]nc(-c3nnc(Nc4ccc(C(F)(F)F)cc4)s3)c2c1		ATCC29213		14.4 µg/mL
CC[C@H]1OC(=O)[C@H](C)[C@@H](O[C@H]2C[C@@](C)(OC)[C@@H](O)[C@H](C)O2)[C@H](C)[C@@H](O[C@@H]2O[C@H](C)C[C@H](N(C)C)[C@H]2O)[C@](C)(O)C[C@@H](C)C(=O)[C@H](C)[C@@H](O)[C@]1(C)O	broth dilution	ATCCBAA44 BAA44		> 64 µg/mL
CC(=O)c1ccc2cc(S(=O)(=O)Nc3ccc(Br)cc3)ccc2c1	broth dilution	ATCC25923		20000 µg/mL
CCCCCCC#Cc1cncc(-c2nnc(SCc3cc([N+](=O)[O-])cc([N+](=O)[O-])c3)n2C2CCNCC2)c1	broth dilution	ATCC29213		8 µg/mL
CC1(C)S[C@@H]2[C@H](NC(=O)[C@H](N)c3ccc(O)cc3)C(=O)N2[C@H]1C(=O)O	broth dilution	ATCCBAA44 BAA44		64 µg/mL
c1ccc(CSc2nc3ccc(-c4ccccc4)cc3cc2CNCCC2CCN(C3CCCC3)CC2)cc1	broth dilution			8 µg/mL
CC(=O)NC[C@H]1CN(c2ccc(N3CCOCC3)c(F)c2)C(=O)O1	agar dilution	ATCC29213		2 µg/mL
Brc1ccc2nc(SCc3ccccc3)c(CNCc3ccc(CN4CCCC4)cc3)cc2c1	broth dilution			32 µg/mL
CC1(C)S[C@@H]2[C@H](NC(=O)[C@H](N)c3ccccc3)C(=O)N2[C@H]1C(=O)O	agar dilution	ATCC29213		16 µg/mL
CN1CCN(CCNCc2cc3cc(-c4ccccc4)ccc3nc2SCc2ccccc2)CC1	broth dilution			8 µg/mL
C=C[C@]1(C)C[C@@H](OC(=O)CS[C@@H]2C[C@H]3CC[C@@H](C2)N3C)[C@]2(C)[C@H](C)CC[C@]3(CCC(=O)[C@H]32)[C@@H](C)[C@@H]1O	agar dilution	ATCC43300		0.0625 µg/mL
[H]/N=C(\N/C(=N/[H])NCCCCCCNC(=N)NC(=N)Nc1ccc(Cl)cc1)Nc1ccc(Cl)cc1		MRSA USA300	drug-resistant strain	1 µM
CCCCCCC#Cc1cncc(-c2nnc(SCc3ccc([N+](=O)[O-])cc3)n2CCCN)c1	broth dilution	ATCC29213		8 µg/mL
c1ccc(CSc2nc3ccc(-c4ccccc4)cc3cc2CNCc2ccc(CN3CCCC3)cc2)cc1	broth dilution			> 128 µg/mL
COc1ccc(N2N=C(C(=O)c3ccc(Nc4cnccn4)cc3)SC2=C(C#N)C#N)cc1	broth dilution	ATCC25923		3.12 µg/mL
Cc1ccc2[nH]nc(-c3nnc(Nc4ccc([N+](=O)[O-])cc4)s3)c2c1		ATCC29213		37.4 µg/mL
CCCCCCCCCCCC[N+](C)(C)Cc1ccccc1		MRSA USA300	drug-resistant strain	8 µM
CCCCCCC#Cc1cncc(-c2nnc(SCc3ccc([N+](=O)[O-])o3)n2CCCN)c1	broth dilution	MRSA		> 64 µg/mL
COc1ccc(C=NNC(=O)CSc2nc3c(C)cccc3c(=O)n2-c2ccccc2)cc1OS(C)(=O)=O	broth dilution			12.5 µg/mL
COc1cccc(OC)c1C(=O)N[C@@H]1C(=O)N2[C@@H]1SC(C)(C)[C@@H]2C(=O)O	broth dilution	USA300		> 64 µg/mL
N#CC(C#N)=C1SC(C(=O)c2ccc(Nc3cnccn3)cc2)=NN1c1ccccc1	broth dilution	ATCC25923		50 µg/mL
C[C@H]1COc2c(N3CCN(C)CC3)c(F)cc3c(=O)c(C(=O)O)cn1c23	broth dilution	ATCCBAA44	18 h	50 µM
CN[C@H](CC(C)C)C(=O)N[C@H]1C(=O)N[C@@H](CC(N)=O)C(=O)N[C@H]2C(=O)N[C@H]3C(=O)N[C@H](C(=O)N[C@H](C(=O)O)c4cc(O)cc(O)c4-c4cc3ccc4O)[C@H](O)c3ccc(c(Cl)c3)Oc3cc2cc(c3O[C@@H]2O[C@H](CO)[C@@H](O)[C@H](O)[C@H]2O[C@H]2C[C@](C)(N)[C@H](O)[C@H](C)O2)Oc2ccc(cc2Cl)[C@H]1O	broth dilution	ATCC29213		1 µg/mL
